PKD1 inh: inhibitors of human PKD1 kinase, biochemical, fluorescence polarization. inhibition, % (no concentration beside the values). AID 797, 2007. PKD1 kinase fluorescence polarization assay. 200,000 compounds, 0.056% hits. Serine/threonine-protein kinase D1 (Homo sapiens), Q15139
eIF4E 4G PPI: eIF4E–eIF4G protein interaction inhibitors, primary screen, biochemical, uHTS, TR-FRET, eIF4GI fragment; Eukaryotic translation initiation factor 4E (Mus musculus) + Eukaryotic translation …; TR-FRET eIF4E-eIF4GI(517-606) binding, 2 h; inhibition, % at 21.7 µM; 220,000 compounds, 0.37% hits;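 active = inhibition above about 30%, limit read from the data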;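 note: 0% = full FRET control wells and 100% = background wells lacking eIF4GI fragment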
RBBP9 inhibitor: human RBBP9 inhibitors, primary screen, biochemical, fluorescence polarization, FP-Rh probe, HTS. inhibition, % at 7.94 µM. 220,000 compounds, 0.2% hits. recombinant RBBP9;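 active = inhibition above the campaign mean of all tested compounds plus 3 SD, cut at about 14% in these data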;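 note: plate controls were DMSO wells with RBBP9 for no effect and wells lacking RBBP9 protein for full effect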
Target sequence (O75884 whole entry, looked up): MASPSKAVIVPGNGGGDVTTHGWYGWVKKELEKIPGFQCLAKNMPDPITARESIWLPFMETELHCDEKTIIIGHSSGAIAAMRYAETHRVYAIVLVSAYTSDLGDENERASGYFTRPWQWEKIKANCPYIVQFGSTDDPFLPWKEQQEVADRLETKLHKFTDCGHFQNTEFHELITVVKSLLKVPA
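Test system: recombinant human RBBP9. Quantity: 2.5 µM RBBP9 dispensing solution, before mixing. Detection: FP readout at 525/598 nm. Reagent: Serine-hydrolase probe FP-Rh, 375 nM pre-mixing. Measure: % inhibition. Control set: DMSO-treated enzyme wells and wells lacking RBBP9. Buffer or medium: Tris-NaCl-Pluronic buffer, pH 8.0. Times: preincubation 30 min plus labeling 45 min at 25 °C.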
14-3-3 Bad inh: inhibitors of 14-3-3 zeta/Bad binding, primary screen, biochemical, TR-FRET, bovine 14-3-3 zeta | 14-3-3 protein zeta/delta (Bos taurus), P63103 | TR-FRET 14-3-3zeta/Dy647-pBad peptide displacement, 1 h | inhibition, % at 21.7 µM | 220,000 compounds, 0.71% hits;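 active = inhibition above about 70%, limit read from the data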;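 note: 0% = full 14-3-3 plus peptide FRET controls and 100% = background without 14-3-3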
Target sequence (P63103 whole entry, looked up): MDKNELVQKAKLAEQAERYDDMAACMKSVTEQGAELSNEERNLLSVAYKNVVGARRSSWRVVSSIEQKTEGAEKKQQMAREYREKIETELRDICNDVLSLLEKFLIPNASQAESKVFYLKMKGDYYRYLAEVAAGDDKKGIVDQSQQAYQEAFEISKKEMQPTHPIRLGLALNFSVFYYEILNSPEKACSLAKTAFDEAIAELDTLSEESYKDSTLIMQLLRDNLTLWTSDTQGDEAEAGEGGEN
EBV gp42 block: Epstein-Barr virus gp42 inhibitors, primary screen, biochemical, uHTS, fluorescence polarization; Glycoprotein 42 (Epstein-Barr virus (strain AG876)), Q1HVG2; Fluorescence polarization binding assay, mP read-out; inhibition, % (tested at 21.74 µM); 220,000 compounds, 0.42% hits; AID 1085, 2008
Target sequence (Q1HVG2 whole entry, looked up): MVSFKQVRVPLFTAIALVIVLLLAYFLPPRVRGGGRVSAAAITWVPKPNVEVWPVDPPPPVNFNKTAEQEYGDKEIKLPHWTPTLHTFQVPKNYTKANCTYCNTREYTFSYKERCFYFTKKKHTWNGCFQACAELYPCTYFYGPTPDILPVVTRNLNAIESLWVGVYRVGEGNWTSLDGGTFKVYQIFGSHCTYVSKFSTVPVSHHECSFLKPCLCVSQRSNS
* = called active by the depositor; x = no result given; [ ] = remark or other dose. This is a sample that favours compounds with a hit; in the whole collection about 1.6% have one here. Cut-off read from the data, not from the text of the source, unless noted: active = inhibition above about 50%; inactive = the rest.

SMILES | PKD1 inh | eIF4E 4G PPI | RBBP9 inhibitor | 14-3-3 Bad inh | EBV gp42 block
CC(C)CN1CCN(Cc2cccc3cccnc23)CC1CCO (stereo unspecified) | -3.5 | -1.7 | -12.0 | -6.0 | 7.0
CC(C)C(C)(C#N)NC(=O)CSc1nnc(-c2ccccc2)o1 (stereo unspecified) | 1.6 | 1.1 | -2.0 | -6.9 | 0.5
COC(=O)c1ccc2c(c1)SC1=C(CCCC1=O)N2 | 1.9 | -11.5 | 1.2 | -1.9 | 145.5*
O=C(O)CCSc1nnc(SCC(=O)NCC(F)(F)F)s1 | -6.0 | 56.2* | -1.4 | 7.4 | -9.3
CCn1c2ccccc2c2cc(NC(=O)c3ccc(Br)o3)ccc21 | 3.2 | 4.6 | 4.9 | 4.5 | 2.9
Fc1ccccc1C1CC(c2ccco2)=Nc2ccccc2S1 (stereo unspecified) | x | -3.5 | -6.0 | -2.8 | -5.8
O=C(CSc1ccccn1)N/N=C/c1ccccc1[N+](=O)[O-] | -4.5 | 20.9 | -4.7 | 83.8*[fluorescence artefact?] | -17.2
O=C(CN1CCN(C(=O)c2cccc(F)c2)CC1)NC1CCCCC1 | -10.2 | 6.9 | -2.1 | 74.5* | -12.0
O=C(COC(=O)c1ccc(NS(=O)(=O)c2cccs2)cc1)NCc1ccco1 | x | 19.6 | -3.9 | 35.6 | 67.1*
O=C(NN1CCOCC1)c1cc(-c2ccc(Br)cc2)nc2ccccc12 | -4.0 | 57.6* | 0.6 | -18.6 | -0.5
Clc1cc(Br)ccc1OCCn1ccnc1 | -1.0 | 7.9 | -5.8 | 78.5* | -2.6
O=C(CSc1ccccn1)Nc1ccc2ccccc2c1 | 0.0 | -1.5 | -3.2 | -18.2 | -2.4
O=C1CCCC2=C1Sc1ccc(Cl)cc1N2 | x | 3.7 | -4.8 | 4.4 | 53.8*
CCOC(=O)c1ccc(Nc2ccc(-c3ccc(OC)c(OC)c3)nn2)cc1 | -2.6 | -4.3 | 1.4 | 80.7* | -15.1
O=C(CCS(=O)(=O)c1cccs1)N1CCCC1 | -31.9 | 50.2* | -3.7 | 8.5 | -4.4
CC(Oc1ccccc1)C(=O)N1CCCc2ccccc21 (stereo unspecified) | 7.0 | 2.4 | 0.1 | 1.6 | -24.8
O=C(Cn1c(NCCO)nc2ccccc21)c1ccccc1 | -8.7 | 3.8 | -4.7 | -3.2 | -19.3
CC(CC(=O)Nc1ccc(S(=O)(=O)N2CCOCC2)cc1)c1ccccc1 (stereo unspecified) | x | 0.2 | -2.4 | 8.7 | -16.2
COc1ccc(NC(=O)Nc2nnc(-c3ccncc3)s2)cc1 | -2.2 | 2.7 | -8.6 | -1.7 | -10.4
O=C(NC(=S)Nc1ccc2oc(-c3ccncc3)nc2c1)c1ccccc1F | -4.0 | 9.5 | -3.9 | 73.3* | -27.8
O=C(CSc1ncn(-c2ccccc2)n1)N1CCc2ccccc21 | -9.0 | 31.4*[fluorescence artefact?] | 0.4 | -0.9 | -19.5
S=c1[nH]nc(-c2ccco2)n1/N=C/c1ccc(Cl)cc1 | 1.6 | 33.5* | -0.9 | -9.0 | -18.7
O=C1/C(=C/c2ccco2)SC(=S)N1C1CCS(=O)(=O)C1 (stereo unspecified) | -8.0 | -2.2 | -6.2 | -2.2 | 2.4
CCc1ccc(-c2cc(C(=O)NN3CCOCC3)c3ccccc3n2)cc1 | -10.2 | 8.0 | -6.4 | -16.1 | 10.4
Cn1c(NC(=O)/C=C\c2ccccc2)cc(=O)n(C)c1=O | 1.7 | -3.1 | -0.3 | -6.9 | -18.7
SMILES | PKD1 inh | eIF4E 4G PPI | RBBP9 inhibitor | 14-3-3 Bad inh | EBV gp42 block
O=C(COc1ccccc1Cl)c1ccc[nH]1 | 2.7 | 33.0* | -8.4 | 34.5 | 57.4*
O=C(N/N=C/c1sc(=O)[nH]c1-[n+]1ccccc1)c1ccccc1[O-] | x | 0.9 | 6.0 | 2.3 | 40.7
O=C(O)CSc1cc(C(=O)c2ccccc2O)cn2c(=O)c3c4c(sc3nc12)CCCC4 | x | 17.1 | -6.1 | 75.0* | 69.0*
COc1ccc(CN2C(=O)c3cccnc3C2Nc2cc(Cl)c(OC)cc2OC)cc1 (stereo unspecified) | -7.2 | -6.1 | -4.0 | 92.2* | -10.5
CO/N=C/c1cccn1-c1nccc(OC)c1C#N | -11.0 | 2.3 | 1.6 | -7.4 | -8.3
N=C(N)SCc1cn(-c2ccccc2)nc1-c1ccc(Br)cc1 | -4.3 | 12.6 | -4.1 | 75.1* | -3.3
c1ccc(-c2ccc3c(c2)NCCN3)cc1 | x | -1.0 | 4.7 | -3.2 | -6.1
Cc1[nH]c2ccccc2c1/C=C/c1nc2ccccc2c(=O)[nH]1 | x | 0.0 | -0.1 | 82.0* | -16.0
O=C(Cn1ccc([N+](=O)[O-])n1)N1CCCCC1 | -10.1 | 3.2 | 5.0 | 3.5 | 0.2
COc1ccc2nc(NC(=S)N(C)C)sc2c1 | -8.2 | 41.0*[fluorescence artefact?] | 0.3 | 3.3 | -14.6
FC(F)(F)c1ccc(-c2n[nH]c(=S)o2)nc1 | x | 3.0 | 4.8 | -6.2 | -19.8
CCN(CC)c1ccc(NC(=O)COc2ccccc2C)cc1S(=O)(=O)Nc1ccccc1OC | 5.7 | -4.8 | -13.9 | 3.3 | -12.2
CCOC(=O)Cn1c(=S)[nH]c2c(oc3ccc(Cl)cc32)c1=O | -1.9 | 5.3 | -1.5 | -1.9 | 1.4
COc1ccc2[nH]c3c(C)c4ccncc4c(C)c3c2c1 | x | 33.4* | 5.5 | 49.9 | 3.5
COc1cc(CC(=O)NCCc2ccc(S(N)(=O)=O)cc2)cc(OC)c1OC | -1.7 | 81.3* | -7.2 | -0.1 | -9.7
CCN(CC)c1ccc(NC(=O)Cn2c(C(C)NC(=O)c3ccc(C)cc3)nc3ccccc32)cc1 (stereo unspecified) | 2.5 | 19.3 | 7.2 | 94.7* | -3.5
C/C(=N/NC(=O)c1cc(-c2cccc([N+](=O)[O-])c2)n[nH]1)c1ccc(Cl)cc1 | -4.7 | 14.1 | -6.2 | 76.7*[fluorescence artefact?] | -3.4
COc1c(C)cc(C(=O)C2CCCN(Cc3ccc(Oc4ncccn4)cc3)C2)cc1C (stereo unspecified) | 12.0 | 70.0* | -4.2 | 6.5 | -6.5
O=C(NN1CCOCC1)c1cccc(COc2cccc(Br)c2)c1 | -2.2 | -3.1 | -4.0 | 92.7* | -2.7
COc1ccc(Oc2nnc(-c3ccc(C)cc3)c3ccccc23)cc1 | -0.3 | 0.1 | -8.0 | 88.6* | -2.0
CCOc1ccc(CN2CCN(C(=O)c3cccc(F)c3)CC2)cc1 | 3.7 | 4.2 | -8.3 | 72.1* | -15.7
CN(C)S(=O)(=O)c1cccc(C(=O)OCC(=O)NCc2ccc3c(c2)OCO3)c1 | 0.4 | -0.8 | -12.1 | 11.2 | 5.3
Cc1ccc(OCC(=O)N/N=C\c2ccncc2)c(C)c1 | 0.1 | 0.4 | -4.8 | -0.3 | -12.6
CC1CC(C)(C)NC(=S)N1CCC(=O)N1c2ccccc2CC1C (stereo unspecified) | -3.8 | 0.0 | 2.3 | -16.3 | -17.3
CC(C)c1c(C#N)c(N)nc(SCC(=O)c2cc3ccccc3oc2=O)c1C#N | -9.1 | -3.5 | 2.4 | -0.6 | -22.6
COc1cc(CNCCCN2CCOCC2)cc(Br)c1OCC(=O)N1CCCCC1 | -6.3 | 2.3 | -5.1 | 45.6 | -14.0
CCCC(=O)c1ccc(N2CCN(C(=O)OCC)CC2)c(F)c1 | -2.1 | 8.7 | -3.1 | 76.8* | -15.6
Nc1ccc2c(c1)OC1(CCCCC1)O2 | 10.4 | 4.6 | 2.7 | 99.7* | -7.6

Screening data (PubChem)
